In article PMC7610841 (Nature, 2020):
“Also recorded” adds a separate entry of the source.

Key:
senseless [1] = assay: Effect of overexpression on high target gene senseless in wing discs; assay type: in vivo, Drosophila; conditions: driven with ptc-Gal4 in wing discs
How it was run: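 Wing discs from crosses at 25°C, with V5-tagged human glypican UAS-attB transgenes driven by ptc-Gal4 (senseless) or en-Gal4 (Distal-less). Discs immunostained with Alexa-conjugated secondaries, DAPI-mounted and imaged by confocal microscopy. Distal-less signal quantified in boxed regions and plotted separately for anterior and posterior compartments. Three independent repeats.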

GFP-Wingless [2] = assay: In vivo trapping of GFP-Wingless at the surface of wing imaginal disc cells; design: species or system Drosophila; conditions: overexpressed with ptc-Gal4 in wing imaginal discs
How it was run: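 GFP-Wingless knock-in wing discs with V5-tagged human GPC4, GPC6, GPC3 or GPC5 driven by ptc-Gal4, crossed at 25°C. Surface capture of GFP-Wingless imaged by confocal microscopy after immunostaining with Alexa-conjugated secondaries and DAPI mounting. Three independent repeats.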

GFP-Wingless [3] = conditions: culture medium, literature; ref [6],[22]; cited from earlier work
senseless [4] = conditions: overexpressed; ref [13],[14]; cited from earlier work
GFP-Wingless[S239A] = assay: In vivo trapping of GFP-Wingless[S239A] at the surface of imaginal disc cells; design: species or system Drosophila; conditions: glypican overexpressed with ptc-Gal4 in imaginal discs
Distal-less = conditions: overexpressed; ref [13],[14]; cited from earlier work

B1: GPC6: human glypican of Dlp family; secreted ΔGPI form (amino acids 1-529) in solubilisation assays (protein)
chain: DVKARSCGEVRQAYGAKGFSLADIPYQEIAGEHLRICPQEYTCCTTEMEDKLSQQSKLEFENLVEETSHFVRTTFVSRHKKFDEFFRELLENAEKSLNDMFVRTYGMLYMQNSEVFQDLFTELKRYYTGGNVNLEEMLNDFWARLLERMFQLINPQYHFSEDYLECVSKYTDQLKPFGDVPRKLKIQVTRAFIAARTFVQGLTVGREVANRVSKVSPTPGCIRALMKMLYCPYCRGLPTVRPCNNYCLNVMKGCLANQADLDTEWNLFIDAMLLVAERLEGPFNIESVMDPIDVKISEAIMNMQENSMQVSAKVFQGCGQPKPAPALRSARSAPENFNTRFRPYNPEERPTTAAGTSLDRLVTDIKEKLKLSKKVWSALPYTICKDESVTAGTSNEEECWNGHSKARYLPEIMNDGLTNQINNPEVDVDITRPDTFIRQQIMALRVMTNKLKNAYNGNDVNFQDTSDESSGSGSGSGCMDDVCPTEFEFVTTEAPAVDPDRREVDS
modifications: left off: V5, internal (immediately after the signal peptide), state not stated
effect on high target gene senseless (senseless [1]): inhibit the high target gene senseless | trapping of GFP-Wingless at the cell surface (GFP-Wingless [2]; listed as hGPC6): trapped Wingless

B2: Afamin: lipid-binding protein (protein, UniProt P43652 22-599, looked up)
Afamin: LPTQPRDIENFNSTQKFIEDNIEYITIIAFAQYVQEATFEEMEKLVKDMVEYKDRCMADKTLPECSKLPNNVLQEKICAMEGLPQKHNFSHCCSKVDAQRRLCFFYNKKSDVGFLPPFPTLDPEEKCQAYESNRESLLNHFLYEVARRNPFVFAPTLLTVAVHFEEVAKSCCEEQNKVNCLQTRAIPVTQYLKAFSSYQKHVCGALLKFGTKVVHFIYIAILSQKFPKIEFKELISLVEDVSSNYDGCCEGDVVQCIRDTSKVMNHICSKQDSISSKIKECCEKKIPERGQCIINSNKDDRPKDLSLREGKFTDSENVCQERDADPDTFFAKFTFEYSRRHPDLSIPELLRIVQIYKDLLRNCCNTENPPGCYRYAEDKFNETTEKSLKMVQQECKHFQNLGKDGLKYHYLIRLTKIAPQLSTEELVSLGEKMVTAFTTCCTLSEEFACVDNLADLVFGELCGVNENRTINPAVDHCCKTNFAFRRPCFESLKADKTYVPPPFSQDLFTFHADMCQSQNEELQRKTDRFLVNLVKLKHELTDEELQSLFTNFANVVDKCCKAESPEVCFNEESPKIGN
release of soluble Wnt on addition of lipid-binding protein (GFP-Wingless [3]): enables the release of soluble Wnt

B3: Dlp: Drosophila glypican Dally-like protein (protein)
chain: PQVAALAAPNPAGGVAGSSIIDQFSPNCSAVTHIFQARGIDAIEIPQKPSNERVLRYCESPSVGTCCTYNMETRMAMQSRQQLEGHTKDQISRMSGILGSKATKFKDIFTALLKESRTQFNSMFIRTYGVIYERNSYVFSDLFKELETYFANGRVDLLEVMDKFFNTLYQKMFTVLNTQYTFDENYMRCVSEHMKELKPFGDVPDKLSVQIKRSFVATRTYGQALTTASEVAKKVLNVRLNADCTGALTKMQHCGACKGYTEKPCTNYCVNVIKGCLHYQHEFDSEWENFAMAMDKVAERLLGSFNIVMVVEPLNIKISEAIMNFQDSGQDITNRVFQGCGRPKLKKMKRSISPKLQGVQILNARSPVEADTLDIDETLDEAIVLRERRAAEPGSQETSAQQSQEQGVGKSGNGGGGGGGNNRRQQQRRKQQQQRRKQQNNRDDNDDDDNESGGGREPILDRIVRDIRQRVKDYKKFWSNLPHSVCSNEDIASSSDVDGMCWNGHTIDRYMHSITTEHGSNPEFTGNPASTKQTAQMASQLSHLKNAIVHLRNAYNGQDVEWSEQEELPYAGSGAGSGSGSEDDEDDDEGSGLGPFEPSHKPDVERPSVDADNDDDEDAGGRGHMPTHTSRPTSGVDDKNPLIHTTHFDQDHNDLDEDHRQLDEDEDTDAG
modifications: left off: HA, end not stated, kept
biphasic activity in wing imaginal discs: senseless (senseless [4]): inhibiting the high target gene senseless | trapping of GFP-Wingless[S239A] (unlipidated) (GFP-Wingless[S239A]): did not detectably trap; also recorded: not GFP-Wingless[S239A] | trapping of GFP-Wingless at the cell surface (GFP-Wingless [2]): duly trapped endogenous-level GFP-Wingless; also recorded: captures GFP-Wingless | biphasic activity in wing imaginal discs: distal-less (Distal-less): extending the range of the low target gene distal-less
